Activity calls are given as the source filed them. No cut-off for these calls is given here.
How the values were obtained:
[1] = test system: HCT-116; test: Cell cycle arrest in human HCT116 cells assessed as accumulation at G0/G1 phase at 1 uM after 48 hrs using propidium iodide staining by flow cytometry (reference value: 92.07%); format: functional
[2] = test system: HL-60; test: Induction of apoptosis in human HL60 cells assessed as increase of PARP1 cleavage at 0.2 uM after 6 hrs by Western blot analysis; format: functional, cell-based
Summary of the method: (§1)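 HSC-2 cells were treated at 0.4 µM and HL-60 cells at 0.2 µM. Cells were washed in ice-cold PBS and lysed in HEPES pH 7.4/Triton X-100 buffer with phosphatase and protease inhibitors. Lysates were run on 8% SDS-PAGE and transferred to PVDF. Blots were blocked in 5% milk and probed with anti-cleaved PARP1 and anti-β-actin, then HRP-conjugated secondary antibodies.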

[3] = test system: L1210; test: Growth inhibition of mouse L1210 cells; format: functional, cell-based
[4] = biological target: T1, ATP-dependent translocase ABCB1 (Homo sapiens, UniProt P08183); test: Inhibition of human MDR1-mediated multidrug resistant in mouse L5178Y cells at 4 uM treated 10 mins before rhodamine 123 challenge measured after 20 mins relative to control; format: cell-based
Summary of the method: (§2)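 Compounds in DMSO were added at room temperature to mdr1-transfected and parental L5178Y cells. After 10 min, rhodamine 123 was added, followed by 20 min at 37 °C. Cellular rhodamine fluorescence was measured and expressed as fluorescence activity ratio (FAR); FAR >1 indicates MDR reversal.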

[5] = test system: HSC-4; test: Cytotoxicity against human HSC4 cells after 48 hrs; format: functional; conditions: HSC-4, 48 h
Summary of the method: (§3)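 Human HSC-2, HSC-3, HSC-4 squamous carcinoma and HL-60 promyelocytic leukaemia cells incubated with compound for 48 h. CC50, the concentration killing 50% of cells, read from a dose–response curve.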

[6] = test system: CCRF-CEM; test: Growth inhibition of human CEM cells; format: functional, cell-based
[7] = test system: HSC-2; test: Induction of apoptosis in human HSC2 cells assessed as increase of PARP1 cleavage at 0.4 uM after 12 hrs by Western blot analysis; format: functional, cell-based; summary of the method: as §1
[8] = test system: RPMI-8226; test: Cytotoxicity against human RPMI8226 cells; format: functional, cell-based
Summary of the method: (§4)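 Human colon cancer and leukaemia line panel. Compounds tested from 10^-4 to 10^-8 M, and IC50 values determined.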

[9] = test system: HSC-3; test: Cytotoxicity against human HSC3 cells after 48 hrs; format: functional; conditions: HSC-3, 48 h; summary of the method: as §3
[10] = test system: SW-620; test: Cytotoxicity against human SW620 cells; format: functional, cell-based; summary of the method: as §4
[11] = test system: K562; test: Cytotoxicity against human K562 cells; format: functional, cell-based; summary of the method: as §4
[12] = test system: COLO 205; test: Cytotoxicity against human COLO205 cells; format: functional, cell-based; summary of the method: as §4
[13] = test system: HSC-2; test: Induction of apoptosis in human HSC2 cells assessed as formation of internucleosomal DNA fragmentation at up to 0.8 uM after 6 hrs; format: functional, cell-based
[14] = biological target: T1, ATP-dependent translocase ABCB1; test: Inhibition of human MDR1-mediated multidrug resistant in mouse L5178Y cells at 40 uM treated 10 mins before rhodamine 123 challenge measured after 20 mins relative to control; format: cell-based; summary of the method: as §2
[15] = test system: HL-60; test: Cytotoxicity against human HL60 cells after 48 hrs; format: functional; conditions: HL-60, 48 h; summary of the method: as §3
[16] = test system: HT-29; test: Cytotoxicity against human HT-29 cells; format: functional, cell-based; summary of the method: as §4
[17] = test system: HCT-116; test: Cell cycle arrest in human HCT116 cells assessed as accumulation at G2/M phase at 1 uM after 48 hrs using propidium iodide staining by flow cytometry (reference value: 4.75%); format: functional
[18] = test system: HCC 2998; test: Cytotoxicity against human HCC2998 cells; format: functional, cell-based; summary of the method: as §4
[19] = test system: MOLT-4; test: Growth inhibition of human Molt4/C8 cells; format: functional, cell-based
[20] = test system: HCT-15; test: Cytotoxicity against human HCT15 cells; format: functional, cell-based; summary of the method: as §4
[21] = test system: HL-60(TB); test: Cytotoxicity against human HL-60(TB) cells; format: functional, cell-based; summary of the method: as §4
[22] = test system: HCT-116; test: Cell cycle arrest in human HCT116 cells assessed as accumulation at S phase at 1 uM after 48 hrs using propidium iodide staining by flow cytometry (reference value: 3.19%); format: functional
[23] = Cytotoxicity against human HGF cells after 48 hrs; format: cell-based
Summary of the method: (§5)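 Cells were exposed to a dose range for 48 h, following a literature method. CC50 was read from the dose–response curve.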

[24] = test system: HSC-3; test: Selectivity index, ratio of CC50 for human normal cells to CC50 for human HSC3 cells; format: functional
[25] = test system: HL-60; test: Induction of apoptosis in human HL60 cells assessed as formation of internucleosomal DNA fragmentation at up to 0.8 uM after 6 hrs; format: functional, cell-based
[26] = test system: HSC-2; test: Induction of apoptosis in human HSC2 cells assessed as formation of internucleosomal DNA fragmentation at up to 0.8 uM after 24 hrs; format: functional, cell-based
[27] = test system: HSC-2; test: Cytotoxicity against human HSC2 cells after 48 hrs; format: functional; conditions: HSC-2, 48 h; summary of the method: as §3
[28] = test system: HSC-2; test: Induction of apoptosis in human HSC2 cells assessed as increase of caspase-3 activation using DEVD-pnitroanilide as substrate after 6 hrs; format: functional, cell-based
Summary of the method: (§6)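 HSC-2 and HL-60 cells were exposed for up to 6 h and then lysed. Lysates were mixed with DEVD-p-nitroanilide and incubated at 37 °C for 2 h. Released p-nitroanilide was read at 405 nm.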

[29] = test system: HL-60; test: Induction of apoptosis in human HL60 cells assessed as formation of internucleosomal DNA fragmentation at up to 0.8 uM after 24 hrs; format: functional, cell-based
[30] = Cytotoxicity against human HPLF cells after 48 hrs; format: cell-based; summary of the method: as §5
[31] = test system: HSC-2; test: Selectivity index, ratio of CC50 for human normal cells to CC50 for human HSC2 cells; format: functional
[32] = test system: HL-60; test: Induction of apoptosis in human HL60 cells assessed as increase of caspase-3 activation using DEVD-pnitroanilide as substrate after 6 hrs; format: functional, cell-based; summary of the method: as §6
[33] = test system: KM12; test: Cytotoxicity against human KM12 cells; format: functional, cell-based; summary of the method: as §4
[34] = test system: HCT-116; test: Cytotoxicity against human HCT116 cells; format: functional, cell-based; summary of the method: as §4
[35] = test system: HSC-4; test: Selectivity index, ratio of CC50 for human normal cells to CC50 for human HSC4 cells; format: functional
[36] = test system: HL-60; test: Selectivity index, ratio of CC50 for human normal cells to CC50 for human HL60 cells; format: functional
[37] = test system: HCT-116; test: Cell cycle arrest in human HCT116 cells assessed as accumulation at S phase at 16 uM after 48 hrs using propidium iodide staining by flow cytometry (reference value: 3.19%); format: functional
[38] = test system: HCT-116; test: Cell cycle arrest in human HCT116 cells assessed as accumulation at G0/G1 phase at 16 uM after 48 hrs using propidium iodide staining by flow cytometry (reference value: 92.07%); format: functional
[39] = test system: HCT-116; test: Cell cycle arrest in human HCT116 cells assessed as accumulation at G2/M phase at 16 uM after 48 hrs using propidium iodide staining by flow cytometry (reference value: 4.75%); format: functional

T1 sequence (P08183 whole entry): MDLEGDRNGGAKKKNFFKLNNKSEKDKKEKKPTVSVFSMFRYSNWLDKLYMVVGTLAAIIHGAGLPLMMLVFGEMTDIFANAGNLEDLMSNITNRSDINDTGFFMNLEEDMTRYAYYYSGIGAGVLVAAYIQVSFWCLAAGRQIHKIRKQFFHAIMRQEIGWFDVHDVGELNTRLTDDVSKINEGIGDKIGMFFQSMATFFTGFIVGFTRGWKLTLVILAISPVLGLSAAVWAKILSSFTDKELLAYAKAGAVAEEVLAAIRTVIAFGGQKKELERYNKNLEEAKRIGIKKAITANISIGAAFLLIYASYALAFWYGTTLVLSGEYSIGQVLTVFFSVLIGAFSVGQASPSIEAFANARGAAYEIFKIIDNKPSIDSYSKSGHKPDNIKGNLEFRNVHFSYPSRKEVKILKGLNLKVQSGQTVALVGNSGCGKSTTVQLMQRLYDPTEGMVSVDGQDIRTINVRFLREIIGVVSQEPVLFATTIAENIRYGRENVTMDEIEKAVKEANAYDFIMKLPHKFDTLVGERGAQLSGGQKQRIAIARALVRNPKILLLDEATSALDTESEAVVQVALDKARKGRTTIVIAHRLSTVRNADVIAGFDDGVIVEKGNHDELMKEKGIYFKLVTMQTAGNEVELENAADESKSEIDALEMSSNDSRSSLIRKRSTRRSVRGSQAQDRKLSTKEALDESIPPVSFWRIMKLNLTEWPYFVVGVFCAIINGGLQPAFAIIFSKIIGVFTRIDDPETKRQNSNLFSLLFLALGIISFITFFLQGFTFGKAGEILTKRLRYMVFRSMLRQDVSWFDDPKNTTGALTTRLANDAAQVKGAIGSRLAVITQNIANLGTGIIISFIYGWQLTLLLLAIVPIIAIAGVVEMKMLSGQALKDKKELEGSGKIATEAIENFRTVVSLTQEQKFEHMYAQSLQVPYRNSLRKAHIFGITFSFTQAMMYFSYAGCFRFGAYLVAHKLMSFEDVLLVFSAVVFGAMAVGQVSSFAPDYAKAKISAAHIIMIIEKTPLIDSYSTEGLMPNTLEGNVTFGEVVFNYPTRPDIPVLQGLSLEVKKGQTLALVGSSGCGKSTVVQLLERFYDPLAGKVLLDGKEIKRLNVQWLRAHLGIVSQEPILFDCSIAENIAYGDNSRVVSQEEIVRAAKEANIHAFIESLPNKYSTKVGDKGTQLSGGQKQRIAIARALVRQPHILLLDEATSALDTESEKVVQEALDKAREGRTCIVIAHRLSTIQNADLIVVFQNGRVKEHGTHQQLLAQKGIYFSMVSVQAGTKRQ

In the case of O=C1/C(=C/c2ccccc2)CN(C(=O)CC(=O)N2C/C(=C\c3ccccc3)C(=O)/C(=C/c3ccccc3)C2)C/C1=C\c1ccccc1, the Activity [1] is reported as 31.54%, the Activity [2] is reported as “Active” and the “growth inhibition (GI)” value [3] is reported as “Active”. The Ratio [4] was 35.3, the CC50 [5] was 84 nM and the “growth inhibition (GI)” value [6] was “Active”. The Activity [7] was “Active”, the IC50 [8] was 130 nM and the CC50 [9] was 46 nM. It also gave an IC50 [10] of 50 nM, an IC50 [11] of 50 nM and an IC50 [12] of 160 nM. For the same molecule, the Activity [13] was “inactive”, the Ratio [14] was 53.3 and the CC50 [15] was 46 nM. For the same molecule, the IC50 [16] was 50 nM, the Activity [17] was 25.01% and the IC50 [18] was 170 nM. For the same molecule, the “growth inhibition (GI)” value [19] was “Active”, the IC50 [20] was 170 nM and the IC50 [21] was 290 nM. The Activity [22] was 43.46%, the CC50 at 48 h [23] was 1100 nM and the Ratio [24] was 20. For the same molecule, the Activity [25] was “Active”, the Activity [26] was “Active” and the CC50 [27] was 50 nM. For the same molecule, the Activity [28] was “Active”, the Activity [29] was “Active” and the CC50 at 48 h [30] was 1300 nM. For the same molecule, the Ratio [31] was 18.4, the Activity [32] was “Active” and the IC50 [33] was 130 nM. For the same molecule, the IC50 [34] was 30 nM, the Ratio [35] was 11 and the Ratio [36] was 20.
Molecule COc1cc(/C=C/C(=O)CC(=O)/C=C/c2ccc(O)c(OC)c2)ccc1O [CURCUMIN] has an Activity [37] of 5.62%, an Activity [38] of 48.97% and an Activity [39] of 45.42%.

From ChEMBL document CHEMBL2010770, “Dimeric 3,5-bis(benzylidene)-4-piperidones: a novel cluster of tumour-selective cytotoxins possessing multidrug-resistant properties” (Eur J Med Chem, 2012)
